The record followed here is the RNAGym collection of RNA variant scans (doi:10.1038/nmeth.2970).

Sequences and labels used below:
B1: NELF-E aptamer (parent)
chain: CCCAACGACUGCCGAGCGAGAUUACGCUUGAGCGCCCCACUGAGGAUGCCCACGGGCGAUUGGGGCACGG

The variants in this data set derive from B1. Nature of the data set: HiTS-RAP. The settings on record: with NELF-E (Drosophila). A digest of the protocol: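 Aptamer DNA templates bearing a T7 promoter and a ter site were sequenced on an Illumina GAIIx flowcell. T7 RNA polymerase then transcribed them in situ, and GST-Tus halted transcription over 30 minutes at 37°C. After a 30-minute room-temperature equilibration with NELF-E-mOrange at 0.064 to 1000 nM in HEPES binding buffer, clusters were imaged, using only the first binding curve. Intensities normalised to sequencing intensity were averaged per sequence and fitted with weighted Hill fits to give Kd, retaining only fits whose variance stayed under 1,000,000.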
Turning to C6G C51U, the Kd is 7.16 nM. Next, C6G C53G: 7.67 nM; C6G C53U: 4.15 nM; G7A A8C: 5.87 nM. Next, G7A A8U: 8.46 nM; G7A A8G: 6.39 nM.

Take C6G G54U: the Kd stood at 9.57 nM.

With C6G G54A, the Kd is 12.5 nM. Then C6G U60A, with 10.9 nM; and C6G U60C, with 10.3 nM. On to C6G U60G, for which the Kd was determined as 5.7 nM. Next, G7A: 5.61 nM; C6G C9G: 5.38 nM. Take C6G C9U: the Kd stood at 5.58 nM. Then C6G G62U, with 7.26 nM; and C6G G62A, with 21.9 nM; and C6G U10G, with 4.77 nM. For the variant C6G U10C, the Kd worked out at 5.34 nM. Next, C6G U10A: 5.16 nM.

With C6U U23G, the Kd was found to be 6.14 nM. On to C6U A24G, for which the Kd amounted to 5.94 nM. Next, C6U A8U: 7.13 nM; C6U A8G: 6.02 nM; C6G U47G: 6.93 nM.

As to C6G U47A, the Kd was found to be 10.5 nM.

Take C6G G16U: the Kd came out at 6.81 nM. Regarding C6G G16A, the Kd was 5.84 nM. Then C6G U29G, with 4.97 nM. Then C6G U29A, with 5.51 nM; and C6G U29C, with 4.69 nM. Next, G7A G63A: 14.4 nM; C6G U22G: 5.09 nM; C6G U22C: 5.08 nM. Turning to C6G C13U, the Kd came to 4.96 nM.

As to C6G C13G, the Kd is 5.09 nM. Regarding C6U A59G, the Kd was determined as 69.1 nM.

Turning to C6U A52U, the equilibrium dissociation constant (Kd) came to 23.1 nM. Next, C6G G7A: 6.58 nM.

Turning to C6G G7U, the Kd worked out at 5.56 nM. Then C6G G7C, with 7.44 nM; and C6G G32A, with 4.6 nM. Next, C6G C33G: 5.77 nM; C6G C33U: 5.41 nM; C6U U61A: 38.1 nM. Then C6G C49G, with 8.75 nM.

With C6G C49U, the Kd amounted to 20.2 nM. Next, C6G C37A: 18.7 nM; C6G C37U: 23.4 nM; C6G G26A: 4.39 nM. C6G G26U: the Kd worked out at 5.54 nM. Then C6U A39G, with 11.6 nM; and C6G G56U, with 4.89 nM. Next, C6G G56A: 8.34 nM; C6U G54A: 14.5 nM; C6G G63U: 10.8 nM. Then C6G G63A, with 19.7 nM. Turning to C6U G11U, the Kd worked out at 6.12 nM. Then C6U G11A, with 5.43 nM. Then C6U C13U, with 5.09 nM; and C6U C13G, with 5.6 nM. As for C6U G42A, the Kd turned out to be 52.7 nM. For the variant C6U G34A, the Kd came to 6.54 nM. Then G7A G14U, with 6.75 nM. Then G7A A39G, with 12.1 nM; and C6G U61G, with 7 nM; and C6G U61C, with 74.8 nM. Then C6G U61A, with 38.7 nM; and C6G C17U, with 6.03 nM; and C6G C17G, with 5.02 nM. Take G7A A19U: the Kd was determined as 8.57 nM. As to C6U A15U, the Kd is 6.25 nM.

In the case of C6G G30U, the Kd is 6.84 nM. Turning to C6G G30A, the Kd is 4.52 nM. For the variant C6G C36U, the Kd stood at 7.42 nM.

On to C6G C40U, for which the Kd came to 70.3 nM. Then C6G C40G, with 8.23 nM; and C6G G11A, with 6.31 nM; and C6G G11U, with 5.8 nM. Then C6G C66U, with 5.41 nM; and C6G C66A, with 5.34 nM; and G7A U23G, with 5.95 nM. With C6U G16U, the Kd amounted to 6.67 nM. Next, G7A U10G: 5.66 nM; C6G G44U: 8.75 nM; C6G G44A: 61 nM.

For the variant C6U G55A, the Kd stood at 7.75 nM.

With C6U G20U, the Kd stood at 8.79 nM. For C6U G26A, the Kd turned out to be 4.04 nM.

Take G7A G11U: the Kd was found to be 7.32 nM.

For C6U U29G, the Kd turned out to be 5.8 nM.

Turning to C6U U29A, the dissociation constant Kd is 5.66 nM. Next, G7A C12G: 6.93 nM; C6G G64U: 6.35 nM; C6G G64A: 7.6 nM. Then C6G G64C, with 6.39 nM.

C6U C17U: the Kd was determined as 6.39 nM.

As for C6U C17G, the Kd is 6.11 nM. Then C6U C9G, with 6.57 nM. Then C6U C9U, with 5.38 nM; and C6U U22G, with 5.57 nM; and C6U C25G, with 7.85 nM. With C6G G14A, the Kd was 5.15 nM. Next, C6G G14U: 6.12 nM; C6U A21G: 7.12 nM; C6U C12G: 5.7 nM. Then C6U C12U, with 6.16 nM. Next, C6G C57G: 6.54 nM; C6G C57U: 6.1 nM. With G7A U29G, the Kd was 6.46 nM.

For the variant C6G A67U, the Kd turned out to be 6.45 nM.

C6G A67G: the Kd stood at 6.07 nM. Next, C6G G65A: 4.46 nM; C6G G65U: 6.3 nM. Next, C6U: 5.29 nM; C6G G55A: 6.61 nM. Take C6G G55U: the Kd amounted to 6.23 nM. Next, C6G C12G: 5.68 nM; C6G C12U: 5.53 nM.

With C6G C12A, the Kd is 6.77 nM. Next, C6U U10G: 5.57 nM. Then C6G A59G, with 54.9 nM; and C6G A59U, with 25.7 nM. On to G7A C13G, for which the Kd was 6.51 nM.

As to G7A C9G, the Kd worked out at 5.55 nM. Then G7A G16U, with 5.55 nM. Next, C6G G42U: 13.8 nM; C6G G42A: 40.3 nM; C6G U28G: 6.54 nM.

As to C6G U28A, the Kd was found to be 5.13 nM. Then C6G U28C, with 9 nM. On to C6G G20A, for which the Kd was found to be 6.35 nM. Then C6G G20U, with 6.34 nM; and C6U U41G, with 5.16 nM; and C6U U41C, with 81.8 nM. Then C6U U41A, with 82.3 nM; and C6G C38A, with 45.1 nM; and C6G C38U, with 10.4 nM. Consider C6G G34U, for which the dissociation constant Kd is 5.79 nM. Next, C6G G34A: 8 nM; C6U G56U: 6.57 nM; C6G G45U: 9.94 nM. As to C6G G45A, the Kd was found to be 91 nM. Next, C6G G48U: 5.75 nM. In the case of C6G G48A, the Kd stood at 11.6 nM.

Regarding C6U A19G, the Kd came to 6.06 nM. As for C6U A31G, the Kd was 8.72 nM.

Regarding C6G U41C, the Kd was 64.8 nM. Next, C6G U41G: 5.12 nM; C6G U41A: 103 nM. For C6G U23A, the Kd is 5.12 nM. Next, C6G U23G: 4.81 nM; C6G U23C: 4.4 nM. Next, C6G C25G: 5.65 nM; C6G C25U: 5.65 nM.

As for G7A A24G, the Kd amounted to 6.73 nM. With C6U G7U, the Kd was 6.71 nM. For C6G C27U, the Kd was found to be 5.23 nM.

Consider C6U G14A, for which the dissociation constant (Kd) is 7.01 nM. Next, C6U G14U: 7.02 nM; G7A U22G: 7 nM; C6G C35U: 16.8 nM. Next, C6G C35G: 7.18 nM; C6G G58U: 6.94 nM. Next, C6G C50G: 5.53 nM; C6G C50U: 16.1 nM; C6G G18A: 4.48 nM.

C6G G18U: the Kd is 6.37 nM.
